Measured values reported in ChEMBL document CHEMBL5661968, “Antitumor activity of ZSTK474, a new phosphatidylinositol 3-kinase inhibitor” (J Natl Cancer Inst, 2006).
The source made the active and inactive calls. The rule behind the calls is not given here.

Assays:
U-251 = experiment: Growth inhibition of human U-251 cells measured after 48 hrs by sulforhodamine B assay; assay type: functional
Method in brief: (§1)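 JFCR39 panel lines were grown in RPMI 1640 with 5% FBS, penicillin and streptomycin at 37 °C in 5% CO2. After 48 h of drug exposure, total cellular protein was measured by sulforhodamine B staining. GI50 was calculated by a previously described method.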

SF-539 = experiment: Growth inhibition of human SF-539 cells measured after 48 hrs by sulforhodamine B assay; assay type: functional; method in brief: as §1
KM12 = experiment: Growth inhibition of human KM12 cells measured after 48 hrs by sulforhodamine B assay; assay type: functional; method in brief: as §1
HT-29 = experiment: Growth inhibition of human HT-29 cells measured after 48 hrs by sulforhodamine B assay; assay type: functional; method in brief: as §1
HCT-15 = experiment: Growth inhibition of human HCT-15 cells measured after 48 hrs by sulforhodamine B assay; assay type: functional; method in brief: as §1
NCI-H522 = experiment: Growth inhibition of human NCI-H522 cells measured after 48 hrs by sulforhodamine B assay; assay type: functional; method in brief: as §1
NCI-H460 = experiment: Growth inhibition of human NCI-H460 cells measured after 48 hrs by sulforhodamine B assay; assay type: functional; method in brief: as §1
A549 [1] = experiment: Growth inhibition of human A549 cells measured after 48 hrs by sulforhodamine B assay; assay type: functional; method in brief: as §1
LOX IMVI = experiment: Growth inhibition of human LOX IMVI cells measured after 48 hrs by sulforhodamine B assay; assay type: functional; method in brief: as §1
OVCAR-5 = experiment: Growth inhibition of human OVCAR-5 cells measured after 48 hrs by sulforhodamine B assay; assay type: functional; method in brief: as §1
St-4 = experiment: Growth inhibition of human St-4 cells measured after 48 hrs by sulforhodamine B assay; assay type: functional; method in brief: as §1
MKN-1 = experiment: Growth inhibition of human MKN-1 cells measured after 48 hrs by sulforhodamine B assay; assay type: functional; method in brief: as §1
MKN-74 = experiment: Growth inhibition of human MKN74 cells measured after 48 hrs by sulforhodamine B assay; assay type: functional; method in brief: as §1
A549 [2] = experiment: Reversible inhibition of PI3K in human A549 cell lysate at 1 uM preincubated with compound for 5 mins followed by [gamma-32p]-ATP addition measured after 20 mins by immunoprecipitation based liquid scintillation spectroscopic analysis; assay type: subcellular; details: time 25.0 min
Method in brief: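 Anti-p85 immunoprecipitates from A549 lysate treated 5 min with 1 μM compound, then split: one aliquot washed four times in 100 mM NaCl, 20 mM Tris pH 7.5 to remove free inhibitor, the other unwashed; both assayed with [γ-32P]ATP and phosphatidylinositol, PI3P counted by scintillation.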

OVCAR-3 = experiment: Induction of apoptosis in human OVCAR-3 cells assessed as increase in apoptotic cells at 10 uM measured after 48 hrs by propidium iodide staining based flow cytometric analysis; assay type: functional, cell-based
Method in brief: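 Cells harvested, washed in ice-cold PBS, fixed in 70% ethanol, washed twice in ice-cold PBS, treated with RNase A (500 μg/mL) at 37 °C for 1 h, stained with propidium iodide (25 μg/mL); DNA content read by flow cytometry.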

[3] = target: Glycogen synthase kinase-3 beta (Homo sapiens) (UniProt P49841); experiment: Inhibition of GSK-3beta phosphorylation at Ser9 residue in human A549 cells at 0.5 uM measured after 30 mins by Western blotting analysis; assay type: cell-based
Glycogen synthase kinase-3 beta (Homo sapiens), sequence (P49841 whole entry, looked up): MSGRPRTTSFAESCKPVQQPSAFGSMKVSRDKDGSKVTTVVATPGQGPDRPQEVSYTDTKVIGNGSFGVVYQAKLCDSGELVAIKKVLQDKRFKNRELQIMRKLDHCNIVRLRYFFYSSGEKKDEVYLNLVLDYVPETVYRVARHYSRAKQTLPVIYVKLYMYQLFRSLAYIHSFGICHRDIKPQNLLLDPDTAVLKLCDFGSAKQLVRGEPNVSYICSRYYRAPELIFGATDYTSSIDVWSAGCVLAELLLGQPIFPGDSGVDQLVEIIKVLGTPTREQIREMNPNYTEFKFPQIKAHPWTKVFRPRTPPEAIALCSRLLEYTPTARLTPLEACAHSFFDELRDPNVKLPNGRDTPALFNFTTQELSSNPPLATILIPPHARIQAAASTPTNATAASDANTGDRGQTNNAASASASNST

A549 [4] = experiment: Downregulation of cyclin D1 expression in human A549 cells at 0.5 uM measured after 30 mins by Western blotting analysis; assay type: functional, cell-based
Method in brief: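 A549 cells were lysed in Tris-HCl pH 7.4 buffer with NaF, pyrophosphate, Na3VO4, EDTA, aprotinin, PMSF, 0.5% NP-40 and 0.1% SDS. Lysates were run on SDS-PAGE and blotted to PVDF. Blots were probed with rabbit anti-cyclin D1 polyclonal (1:200), then HRP anti-rabbit IgG, and detected by ECL chemiluminescence.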

[5] = target: Forkhead box protein O3 (Homo sapiens) (UniProt O43524); experiment: Inhibition of FKHRL1 phosphorylation in Thr-32 residue human A549 cells measured after 3 hrs by immunoblotting analysis; assay type: cell-based; details: dose <= 2.0 µM
Forkhead box protein O3 (Homo sapiens), sequence (O43524 whole entry): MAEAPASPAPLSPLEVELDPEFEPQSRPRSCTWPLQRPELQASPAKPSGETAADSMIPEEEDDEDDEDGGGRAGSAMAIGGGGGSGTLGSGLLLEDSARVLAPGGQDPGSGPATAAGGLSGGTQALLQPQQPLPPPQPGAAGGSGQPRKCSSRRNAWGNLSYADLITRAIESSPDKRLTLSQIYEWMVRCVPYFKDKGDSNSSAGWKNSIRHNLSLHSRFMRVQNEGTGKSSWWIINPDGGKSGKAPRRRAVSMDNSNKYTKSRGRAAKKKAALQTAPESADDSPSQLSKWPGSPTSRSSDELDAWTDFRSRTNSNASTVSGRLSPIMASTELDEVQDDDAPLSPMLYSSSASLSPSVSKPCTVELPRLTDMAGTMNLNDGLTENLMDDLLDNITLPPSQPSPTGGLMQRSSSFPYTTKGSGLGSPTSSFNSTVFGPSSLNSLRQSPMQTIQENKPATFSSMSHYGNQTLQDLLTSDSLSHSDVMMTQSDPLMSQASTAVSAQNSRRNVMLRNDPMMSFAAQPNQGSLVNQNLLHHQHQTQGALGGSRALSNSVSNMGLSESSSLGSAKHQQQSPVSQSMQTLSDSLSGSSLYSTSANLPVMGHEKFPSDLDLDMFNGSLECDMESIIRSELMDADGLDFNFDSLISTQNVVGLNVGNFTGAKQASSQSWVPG
Method in brief: (§2)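 A549 cells treated over 0 to 2.0 μM; lysed in 10 mM Tris–HCl pH 7.4, 50 mM NaCl, NaF, pyrophosphate, vanadate, EDTA, protease inhibitors, 0.5% NP-40, 0.1% SDS; proteins resolved by SDS-PAGE, blotted to PVDF, probed with phospho-specific antibodies, HRP secondary, ECL detection.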

[6] = target: Ribosomal protein S6 kinase beta-1 (Homo sapiens) (UniProt P23443); experiment: Inhibition of p70S6K phosphorylation at Thr-389 residue in human A549 cells measured after 3 hrs by immunoblotting analysis; assay type: cell-based; details: dose <= 2.0 µM; method in brief: as §2
Ribosomal protein S6 kinase beta-1 (Homo sapiens), sequence (P23443 whole entry, looked up): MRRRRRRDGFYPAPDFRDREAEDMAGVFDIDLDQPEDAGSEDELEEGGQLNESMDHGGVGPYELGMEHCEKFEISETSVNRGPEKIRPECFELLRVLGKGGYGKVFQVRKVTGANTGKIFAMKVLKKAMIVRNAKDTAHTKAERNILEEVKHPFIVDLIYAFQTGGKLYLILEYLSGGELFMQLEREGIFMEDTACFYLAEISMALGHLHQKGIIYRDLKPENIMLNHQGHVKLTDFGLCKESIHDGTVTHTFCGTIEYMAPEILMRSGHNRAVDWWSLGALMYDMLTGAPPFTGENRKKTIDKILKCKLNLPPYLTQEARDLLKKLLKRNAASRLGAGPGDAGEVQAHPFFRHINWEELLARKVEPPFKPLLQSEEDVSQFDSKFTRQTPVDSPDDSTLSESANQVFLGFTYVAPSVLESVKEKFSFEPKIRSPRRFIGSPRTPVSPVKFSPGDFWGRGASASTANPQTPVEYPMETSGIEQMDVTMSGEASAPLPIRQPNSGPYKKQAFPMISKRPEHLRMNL

A549 [7] = experiment: Antitumor activity against human A549 cells xenografted in nude mouse assessed as inhibition of tumor growth at 400 mg/kg, po administered on day 0 to 13 except for day 3 and 10 measured after 14 days; assay type: functional, organism-based; details: time 14.0 day
Method in brief: (§3)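 Female BALB/c-background nude mice were implanted s.c. with 3 × 3 × 3 mm tumor fragments. At 100–300 mm3 tumor volume (day 0), groups of five were randomized and dosed orally at 400 mg/kg on days 0–13, skipping days 3 and 10. Caliper volume was (L×W2)/2, relative to day 0 (RTV). T/C% on day 14 = 100 × mean treated RTV / mean control RTV.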

WiDr = experiment: Antitumor activity against human WiDr cells xenografted in nude mouse assessed as inhibition of tumor growth at 400 mg/kg, po administered on day 0 to 13 except for day 3 and 10 measured after 14 days; assay type: functional, organism-based; details: time 14.0 day; method in brief: as §3
[8] = Toxicity in nude mouse xenografted with human A549 cells assessed as change in body weight at 800 mg/kg, po administered on day 0 to 13 except for day 3 and 10 measured after 28 days (reference value: 14 %); assay type: organism-based; details: in vivo, 672 h, time 28 day
[9] = Toxicity in nude mouse xenografted with human A549 cells assessed as change in body weight at 400 mg/kg, po administered on day 0 to 13 except for day 3 and 10 measured after 28 days (reference value: 17 %); assay type: organism-based; details: in vivo, 672 h, time 28 day
[10] = target: Dual specificity mitogen-activated protein kinase kinase 1 (Homo sapiens) (UniProt Q02750); experiment: Inhibition of MEK1 phosphorylation at Ser-217/221 residues in human A549 cells measured after 3 hrs by immunoblotting analysis; details: dose <= 2.0 µM
Dual specificity mitogen-activated protein kinase kinase 1 (Homo sapiens), sequence (Q02750 whole entry): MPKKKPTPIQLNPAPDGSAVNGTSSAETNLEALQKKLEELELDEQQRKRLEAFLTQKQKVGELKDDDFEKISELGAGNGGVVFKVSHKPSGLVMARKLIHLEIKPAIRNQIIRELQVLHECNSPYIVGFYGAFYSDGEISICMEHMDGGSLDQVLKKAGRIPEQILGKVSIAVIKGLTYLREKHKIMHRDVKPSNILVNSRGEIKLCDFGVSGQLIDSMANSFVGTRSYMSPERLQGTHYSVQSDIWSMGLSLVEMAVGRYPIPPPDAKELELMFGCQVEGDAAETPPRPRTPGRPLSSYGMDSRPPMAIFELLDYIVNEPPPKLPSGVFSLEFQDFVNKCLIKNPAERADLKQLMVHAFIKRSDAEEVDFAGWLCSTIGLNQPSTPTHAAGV

[11] = target: Dual specificity mitogen-activated protein kinase kinase 2 (Homo sapiens) (UniProt P36507); experiment: Inhibition of MEK2 phosphorylation at Ser-217/221 residues in human A549 cells measured after 3 hrs by immunoblotting analysis; details: dose <= 2.0 µM
Dual specificity mitogen-activated protein kinase kinase 2 (Homo sapiens), sequence (P36507 whole entry): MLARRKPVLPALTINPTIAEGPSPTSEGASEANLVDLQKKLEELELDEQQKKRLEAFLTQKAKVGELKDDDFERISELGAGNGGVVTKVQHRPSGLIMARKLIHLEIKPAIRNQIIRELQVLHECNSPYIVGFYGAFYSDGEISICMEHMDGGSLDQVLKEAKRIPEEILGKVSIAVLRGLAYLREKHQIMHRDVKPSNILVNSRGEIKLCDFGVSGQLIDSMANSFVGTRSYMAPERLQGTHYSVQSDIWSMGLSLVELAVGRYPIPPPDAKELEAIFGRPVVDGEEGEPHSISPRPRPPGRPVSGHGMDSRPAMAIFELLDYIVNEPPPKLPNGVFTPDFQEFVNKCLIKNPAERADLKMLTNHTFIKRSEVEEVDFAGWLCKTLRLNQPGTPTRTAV

[12] = target: Mitogen-activated protein kinase 3 (Homo sapiens) (UniProt P27361); experiment: Inhibition of ERK1 phosphorylation at Thr-202/Tyr-204 residues in human A549 cells measured after 3 hrs by immunoblotting analysis; details: dose <= 2.0 µM
Mitogen-activated protein kinase 3 (Homo sapiens), sequence (P27361 whole entry): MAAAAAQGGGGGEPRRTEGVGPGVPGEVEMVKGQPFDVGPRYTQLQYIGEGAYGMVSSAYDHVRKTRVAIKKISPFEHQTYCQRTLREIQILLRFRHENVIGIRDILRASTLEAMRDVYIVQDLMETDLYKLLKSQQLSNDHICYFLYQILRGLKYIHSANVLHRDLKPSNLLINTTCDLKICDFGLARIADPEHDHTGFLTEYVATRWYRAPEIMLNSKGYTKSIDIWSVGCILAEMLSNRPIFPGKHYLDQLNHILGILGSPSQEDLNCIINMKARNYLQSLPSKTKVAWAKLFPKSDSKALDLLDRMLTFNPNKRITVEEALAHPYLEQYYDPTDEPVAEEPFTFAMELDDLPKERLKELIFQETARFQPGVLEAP

[13] = target: Mitogen-activated protein kinase 1 (Homo sapiens) (UniProt P28482); experiment: Inhibition of ERK2 phosphorylation at Thr-202/Tyr-204 residues in human A549 cells measured after 3 hrs by immunoblotting analysis; details: dose <= 2.0 µM
Mitogen-activated protein kinase 1 (Homo sapiens), sequence (P28482 whole entry): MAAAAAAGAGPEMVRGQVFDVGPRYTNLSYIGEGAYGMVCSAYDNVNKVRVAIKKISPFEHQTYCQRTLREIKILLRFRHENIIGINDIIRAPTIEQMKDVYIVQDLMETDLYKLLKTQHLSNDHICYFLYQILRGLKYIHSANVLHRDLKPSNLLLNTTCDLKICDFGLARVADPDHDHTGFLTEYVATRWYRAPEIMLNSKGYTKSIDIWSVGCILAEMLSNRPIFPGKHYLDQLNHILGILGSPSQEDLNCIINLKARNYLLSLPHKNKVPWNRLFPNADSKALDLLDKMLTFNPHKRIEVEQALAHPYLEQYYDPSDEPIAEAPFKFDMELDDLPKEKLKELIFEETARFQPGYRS

[14] = Residual PI3K activity in human A549 cell lysate at 1 uM preincubated with compound for 5 mins followed by [gamma-32p]-ATP addition measured after 20 mins by immunoprecipitation based liquid scintillation spectroscopic analysis relative to control; details: A549, 25 min

- GI50 (U-251): 1100 nM
- GI50 (HT-29): 447 nM
- GI50 (HCT-15): 513 nM
- GI50 (NCI-H522): 151 nM
- GI50 (NCI-H460): 468 nM
- GI50 (A549 [1]): 501 nM
- GI50 (OVCAR-5): 813 nM
- GI50 (MKN-1): 224 nM
- GI50 (MKN-74): 617 nM
- inhibition (A549 [2]): Active
- inhibition [3]: Active
- inhibition [5]: Dose-Dependent Effect
- inhibition [6]: Dose-Dependent Effect
- inhibition [10]: inactive
- inhibition [11]: inactive
- inhibition [12]: inactive
- inhibition [13]: inactive
SMILES: FC(F)c1nc2ccccc2n1-c1nc(N2CCOCC2)nc(N2CCOCC2)n1 [ZSTK-474]
- GI50 (SF-539): 347 nM
- GI50 (KM12): 1660 nM
- GI50 (LOX IMVI): 457 nM
- GI50 (St-4): 1700 nM
- Activity (OVCAR-3): Active
- Activity (A549 [4]): Active
- Activity (A549 [7]): Active
- Activity (WiDr): Active
- Activity [8]: Non-Toxic
- Activity [9]: 0%
- level, % of control at 1 µM [14]: 4.7%
